Laboratory results published in ChEMBL document CHEMBL2346608, “New annelated thieno[2,3-e][1,2,3]triazolo[1,5-a]pyrimidines, with potent anticancer activity, designed through VLAK protocol” (2013).

Tests used:
Format in all cases: functional
DU-145 = assay: Antiproliferative activity against human DU145 cells after 48 hrs by sulforhodamine B assay; settings: DU-145, 48 h
Summary of the method: (§1)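 Cells grown in RPMI 1640 with 5% FBS and 2 mM L-glutamine, plated at 5000–40,000 cells/well and preincubated 24 h at 37 °C, 5% CO2. Five drug concentrations (10-fold or ½-log dilutions from DMSO stocks) applied for 48 h. TCA-fixed (final 10% adherent, 16% suspension), SRB-stained, A515 read. Growth versus time-zero and control wells gave GI50, TGI, LC50.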

[1] = Antiproliferative activity against human EKVX cells after 48 hrs by sulforhodamine B assay; summary of the method: as §1
NCI-H522 = assay: Antiproliferative activity against human NCI-H522 cells after 48 hrs by sulforhodamine B assay; settings: NCI-H522, 48 h; summary of the method: as §1
COLO 205 = assay: Antiproliferative activity against human COLO205 cells after 48 hrs by sulforhodamine B assay; settings: COLO 205, 48 h; summary of the method: as §1
OVCAR-4 = assay: Antiproliferative activity against human OVCAR4 cells after 48 hrs by sulforhodamine B assay; settings: OVCAR-4, 48 h; summary of the method: as §1
Malme-3M = assay: Antiproliferative activity against human MALME-3M cells after 48 hrs by sulforhodamine B assay; summary of the method: as §1
CCRF-CEM = assay: Antiproliferative activity against human CCRF-CEM cells after 48 hrs by sulforhodamine B assay; summary of the method: as §1
MCF7 = assay: Antiproliferative activity against human MCF7 cells after 48 hrs by sulforhodamine B assay; settings: MCF7, 48 h; summary of the method: as §1
UO-31 = assay: Antiproliferative activity against human UO31 cells after 48 hrs by sulforhodamine B assay; settings: UO-31, 48 h
Summary of the method: (§2)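 Cells in RPMI 1640 with 5% FBS and 2 mM L-glutamine were seeded at 5000–40,000/well according to doubling time and preincubated 24 h at 37 °C in 5% CO2. Time-zero plates were TCA-fixed when drug was added. Five 10-fold or ½-log dilutions from DMSO stocks were added for 48 h. After SRB staining, A515 was read and GI50 derived from [(Ti−Tz)/(C−Tz)]×100 = 50.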

U-251 = assay: Antiproliferative activity against human U251 cells after 48 hrs by sulforhodamine B assay; settings: U-251, 48 h; summary of the method: as §2
HCT-15 = assay: Antiproliferative activity against human HCT15 cells after 48 hrs by sulforhodamine B assay; settings: HCT-15, 48 h; summary of the method: as §1
SF-295 = assay: Antiproliferative activity against human SF295 cells after 48 hrs by sulforhodamine B assay; settings: SF-295, 48 h; summary of the method: as §1
HOP-62 = assay: Antiproliferative activity against human HOP62 cells after 48 hrs by sulforhodamine B assay; settings: HOP-62, 48 h; summary of the method: as §1
RPMI-8226 = assay: Antiproliferative activity against human RPMI8226 cells after 48 hrs by sulforhodamine B assay; settings: RPMI-8226, 48 h; summary of the method: as §1
HT-29 = assay: Antiproliferative activity against human HT-29 cells after 48 hrs by sulforhodamine B assay; settings: HT-29, 48 h; summary of the method: as §1
MDA-MB-468 = assay: Antiproliferative activity against human MDA-MB-468 cells after 48 hrs by sulforhodamine B assay; settings: MDA-MB-468, 48 h; summary of the method: as §1
K562 = assay: Antiproliferative activity against human K562 cells after 48 hrs by sulforhodamine B assay; settings: K562, 48 h; summary of the method: as §1
A498 = assay: Antiproliferative activity against human A498 cells after 48 hrs by sulforhodamine B assay; settings: A498, 48 h; summary of the method: as §1
ACHN = assay: Antiproliferative activity against human ACHN cells after 48 hrs by sulforhodamine B assay; summary of the method: as §1
MOLT-4 = assay: Antiproliferative activity against human MOLT4 cells after 48 hrs by sulforhodamine B assay; settings: MOLT-4, 48 h; summary of the method: as §1
T47D = assay: Antiproliferative activity against human T47D cells after 48 hrs by sulforhodamine B assay; summary of the method: as §2
MDA-MB-231 = assay: Antiproliferative activity against human MDA-MB-231 cells after 48 hrs by sulforhodamine B assay; settings: MDA-MB-231, 48 h; summary of the method: as §1
SNB-75 = assay: Antiproliferative activity against human SNB75 cells after 48 hrs by sulforhodamine B assay; settings: SNB-75, 48 h; summary of the method: as §2
TK-10 = assay: Antiproliferative activity against human TK10 cells after 48 hrs by sulforhodamine B assay; settings: TK-10, 48 h; summary of the method: as §2
NCI-H460 = assay: Antiproliferative activity against human NCI-H460 cells after 48 hrs by sulforhodamine B assay; settings: NCI-H460, 48 h; summary of the method: as §1
NCI-H322M = assay: Antiproliferative activity against human NCI-H322M cells after 48 hrs by sulforhodamine B assay; summary of the method: as §1
RXF 393 = assay: Antiproliferative activity against human RXF393 cells after 48 hrs by sulforhodamine B assay; settings: RXF 393, 48 h; summary of the method: as §1
HCT-116 = assay: Antiproliferative activity against human HCT116 cells after 48 hrs by sulforhodamine B assay; settings: HCT-116, 48 h; summary of the method: as §1
SNB-19 = assay: Antiproliferative activity against human SNB19 cells after 48 hrs by sulforhodamine B assay; settings: SNB-19, 48 h; summary of the method: as §1

O=C(CCCn1c(=O)c2sc3ncccc3c2n2nnc(-c3ccccc3)c12)NCCc1c[nH]cn1
GI50 (DU-145): 2750 nM
LC50 (DU-145): 61.7 µM
TGI (DU-145; read-out: pTGI (converted)): 19.5 µM
GI50 [1]: 15.1 µM
LC50 [1]: > 100 µM
TGI ([1]; read-out: pTGI (converted)): 44.7 µM
GI50 (NCI-H522): 2950 nM
LC50 (NCI-H522): 60.3 µM
TGI (NCI-H522; read-out: pTGI (converted)): 22.9 µM
GI50 (COLO 205): 6.31 µM
LC50 (COLO 205): 58.9 µM
TGI (COLO 205; read-out: pTGI (converted)): 23.4 µM
GI50 (OVCAR-4): 15.5 µM
LC50 (concentration killing 50% of cells) (OVCAR-4): 67.6 µM
TGI (OVCAR-4; read-out: pTGI (converted)): 32.4 µM
GI50 (Malme-3M): 18.2 µM
LC50 (Malme-3M): 75.9 µM
TGI (Malme-3M; read-out: pTGI (converted)): 37.2 µM
GI50 (CCRF-CEM): 224 nM
LC50 (CCRF-CEM): > 100 µM
TGI (CCRF-CEM; read-out: pTGI (converted)): 4.47 µM
GI50 (MCF7): 17.8 µM
LC50 (MCF7): > 100 µM
TGI (MCF7; read-out: pTGI (converted)): > 100 µM
GI50 (UO-31): 11.7 µM
LC50 (UO-31): 60.3 µM
TGI (UO-31; read-out: pTGI (converted)): 26.9 µM
GI50 (U-251): 1290 nM
LC50 (U-251): 45.7 µM
TGI (U-251; read-out: pTGI (converted)): 14.8 µM
GI50 (HCT-15): 5.75 µM
LC50 (HCT-15): > 100 µM
TGI (HCT-15; read-out: pTGI (converted)): > 100 µM
GI50 (SF-295): 1740 nM
LC50 (SF-295): 53.7 µM
TGI (SF-295; read-out: pTGI (converted)): 16.2 µM
GI50 (HOP-62): 16.6 µM
LC50 (HOP-62): 61.7 µM
TGI (HOP-62; read-out: pTGI (converted)): 31.6 µM
GI50 (RPMI-8226): 5.13 µM
CC50 (RPMI-8226; read-out: pLC50 (the source's name) (converted)): > 100 µM
TGI (RPMI-8226; read-out: pTGI (converted)): 35.5 µM
GI50 (HT-29): 3.89 µM
LC50 (HT-29): > 100 µM
TGI (HT-29; read-out: pTGI (converted)): 55 µM
GI50 (MDA-MB-468): 8.13 µM
LC50 (MDA-MB-468): 79.4 µM
TGI (MDA-MB-468; read-out: pTGI (converted)): 27.5 µM
GI50 (K562): 309 nM
LC50 (concentration killing 50% of cells) (K562): > 100 µM
TGI (K562; read-out: pTGI (converted)): 15.5 µM
GI50 (A498): 6.76 µM
LC50 (A498): 53.7 µM
TGI (A498; read-out: pTGI (converted)): 22.4 µM
GI50 (ACHN): 15.5 µM
LC50 (50% lethal concentration) (ACHN): 63.1 µM
TGI (ACHN; read-out: pTGI (converted)): 30.9 µM
GI50 (MOLT-4): 2240 nM
LC50 (MOLT-4): > 100 µM
TGI (MOLT-4; read-out: pTGI (converted)): 24 µM
GI50 (T47D): 1860 nM
LC50 (T47D): 64.6 µM
TGI (T47D; read-out: pTGI (converted)): 21.4 µM
GI50 (MDA-MB-231): 17.8 µM
LC50 (MDA-MB-231): 67.6 µM
TGI (MDA-MB-231; read-out: pTGI (converted)): 34.7 µM
GI50 (SNB-75): 15.1 µM
LC50 (concentration killing 50% of starting cells) (SNB-75): 55 µM
TGI (SNB-75; read-out: pTGI (converted)): 28.8 µM
GI50 (TK-10): 13.5 µM
LC50 (TK-10): 57.5 µM
TGI (TK-10; read-out: pTGI (converted)): 28.2 µM
GI50 (NCI-H460): 3.63 µM
LC50 (NCI-H460): 42.7 µM
TGI (NCI-H460; read-out: pTGI (converted)): 13.2 µM
GI50 (NCI-H322M): 14.8 µM
LC50 (NCI-H322M): 89.1 µM
TGI (NCI-H322M; read-out: pTGI (converted)): 36.3 µM
GI50 (RXF 393): 14.8 µM
LC50 (RXF 393): 77.6 µM
TGI (RXF 393; read-out: pTGI (converted)): 33.9 µM
GI50 (HCT-116): 380 nM
LC50 (HCT-116): 38.9 µM
TGI (HCT-116; read-out: pTGI (converted)): 10 µM
GI50 (SNB-19): 10.7 µM
LC50 (SNB-19): > 100 µM
TGI (SNB-19; read-out: pTGI (converted)): 33.9 µM
